Reference: publication PMC11904594 (Current Research in Microbial Sciences, 2025)
Values after ≈ are worked out from the molar mass of the structure shown.

Key:
S. aureus ATCC 29,213 [1] = assay: MIC, broth microdilution; assay type: cell-based, Staphylococcus aureus; conditions: MHB II, 10^6 CFU/ml, 37 °C, 24 h, triplicate
Summary of the method: (§1)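 Broth microdilution per CLSI. Strains were freshly plated on LB agar from glycerol stocks; the colistin-resistant lpxD mutant was plated on LB with 10 µg/ml colistin. Inoculum was 10^6 CFU/ml in Mueller Hinton broth II with two-fold dilutions of test compound from 100 to 0.10 µg/ml, incubated at 37 °C for 24 h. MIC was the lowest concentration with no growth.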

S. aureus MRSA USA 300 [2] = assay: MIC, broth microdilution; assay type: cell-based, Staphylococcus aureus; conditions: MHB II, 10^6 CFU/ml, 37 °C, 24 h, triplicate
Summary of the method: as §1

[3] = system: P. aeruginosa ATCC 27,853; assay: MIC, broth microdilution; assay type: cell-based, Pseudomonas aeruginosa; conditions: MHB II, 10^6 CFU/ml, 37 °C, 24 h, triplicate
Summary of the method: as §1

P. aeruginosa (ST175–1) [4] = assay: MIC, broth microdilution; assay type: cell-based, Pseudomonas aeruginosa; conditions: MHB II, 10^6 CFU/ml, 37 °C, 24 h, triplicate
Summary of the method: as §1

A. baumannii ATCC 19,606 [5] = assay: MIC, broth microdilution; assay type: cell-based, Acinetobacter baumannii; conditions: MHB II, 10^6 CFU/ml, 37 °C, 24 h, triplicate
Summary of the method: as §1

A. baumannii IB010 [6] = assay: MIC, broth microdilution; assay type: cell-based, Acinetobacter baumannii; conditions: MHB II, 10^6 CFU/ml, 37 °C, 24 h, triplicate
Summary of the method: as §1

A. baumannii Ab-1 [7] = assay: MIC, broth microdilution; assay type: cell-based, Acinetobacter baumannii; conditions: MHB II, 10^6 CFU/ml, 37 °C, 24 h, triplicate
Summary of the method: as §1

[8] = system: K. pneumoniae ATCC 43,816; assay: MIC, broth microdilution; assay type: cell-based, Klebsiella pneumoniae; conditions: MHB II, 10^6 CFU/ml, 37 °C, 24 h, triplicate
Summary of the method: as §1

K. pneumoniae CG258 [9] = assay: MIC, broth microdilution; assay type: cell-based, Klebsiella pneumoniae; conditions: MHB II, 10^6 CFU/ml, 37 °C, 24 h, triplicate
Summary of the method: as §1

E. coli ATCC 25,922 [10] = assay: MIC, broth microdilution; assay type: cell-based, Escherichia coli; conditions: MHB II, 10^6 CFU/ml, 37 °C, 24 h, triplicate
Summary of the method: as §1

E. coli ESBL 1057.1 [11] = assay: MIC, broth microdilution; assay type: cell-based, Escherichia coli; conditions: MHB II, 10^6 CFU/ml, 37 °C, 24 h, triplicate
Summary of the method: as §1

S. aureus ATCC 29,213 [12] = assay: Minimum bactericidal concentration; assay type: cell-based, Staphylococcus aureus; conditions: lowest concentration reducing at least 99.9 % of growth, plated on LB, 37 °C, 24 h, triplicate
S. aureus MRSA USA 300 [13] = assay: Minimum bactericidal concentration; assay type: cell-based, Staphylococcus aureus; conditions: lowest concentration reducing at least 99.9 % of growth, plated on LB, 37 °C, 24 h, triplicate
[14] = system: P. aeruginosa ATCC 27,853; assay: Minimum bactericidal concentration; assay type: cell-based, Pseudomonas aeruginosa; conditions: lowest concentration reducing at least 99.9 % of growth, plated on LB, 37 °C, 24 h, triplicate
P. aeruginosa (ST175–1) [15] = assay: Minimum bactericidal concentration; assay type: cell-based, Pseudomonas aeruginosa; conditions: lowest concentration reducing at least 99.9 % of growth, plated on LB, 37 °C, 24 h, triplicate
A. baumannii ATCC 19,606 [16] = assay: Minimum bactericidal concentration; assay type: cell-based, Acinetobacter baumannii; conditions: lowest concentration reducing at least 99.9 % of growth, plated on LB, 37 °C, 24 h, triplicate
A. baumannii IB010 [17] = assay: Minimum bactericidal concentration; assay type: cell-based, Acinetobacter baumannii; conditions: lowest concentration reducing at least 99.9 % of growth, plated on LB, 37 °C, 24 h, triplicate
A. baumannii Ab-1 [18] = assay: Minimum bactericidal concentration; assay type: cell-based, Acinetobacter baumannii; conditions: lowest concentration reducing at least 99.9 % of growth, plated on LB, 37 °C, 24 h, triplicate
[19] = system: K. pneumoniae ATCC 43,816; assay: Minimum bactericidal concentration; assay type: cell-based, Klebsiella pneumoniae; conditions: lowest concentration reducing at least 99.9 % of growth, plated on LB, 37 °C, 24 h, triplicate
K. pneumoniae CG258 [20] = assay: Minimum bactericidal concentration; assay type: cell-based, Klebsiella pneumoniae; conditions: lowest concentration reducing at least 99.9 % of growth, plated on LB, 37 °C, 24 h, triplicate
E. coli ATCC 25,922 [21] = assay: Minimum bactericidal concentration; assay type: cell-based, Escherichia coli; conditions: lowest concentration reducing at least 99.9 % of growth, plated on LB, 37 °C, 24 h, triplicate
E. coli ESBL 1057.1 [22] = assay: Minimum bactericidal concentration; assay type: cell-based, Escherichia coli; conditions: lowest concentration reducing at least 99.9 % of growth, plated on LB, 37 °C, 24 h, triplicate
[23] = system: 11 bacterial strains (S. aureus, P. aeruginosa, A. baumannii, K. pneumoniae, E. coli); assay: Antimicrobial activity screening, summary over groups of strains; assay type: cell-based; conditions: 50 µg/ml screen; all strains, Gram-negative and Gram-positive
K. pneumoniae CG258 [24] = assay: Time-kill assay; assay type: cell-based, Klebsiella pneumoniae; conditions: 24 h
Summary of the method: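 Broth without compound was the growth control. Samples taken at 0, 3, 6 and 24 h were diluted and plated on MH II agar for CFU counts. Each curve was run at least in duplicate.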

[25] = system: Galleria mellonella larvae; assay: In vivo toxicity in Galleria mellonella larvae; conditions: G. mellonella larvae, 50 µg/larvae (10 μl of 5 mg/ml), 30 °C, N=10 per group
Summary of the method: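 Sixth-instar Galleria mellonella larvae (200–300 mg) were held in sawdust at 4 °C until use. Groups of ten were injected with 10 μl of test compound, colistin or 0.9 % NaCl saline control into the second rear proleg, then kept at 30 °C.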

erythrocytes = conditions: percent hemolysis at 150 μM (table footnote); ref Oddo et al., 2016; cited from earlier work

Compound: CC[C@@H](C)[C@@H](NC(=O)[C@@H](CCCCN)NC(=O)[C@@H](CCCCN)NC(=O)[C@@H](Cc1ccccc1)NC(=O)[C@@H](CC(C)C)NC(=O)[C@@H](CCCCN)NC(=O)[C@H](N)CCCCN)C(=O)N[C@H](CC(C)C)C(=O)N[C@H](CCCNC(=N)N)C(=O)N[C@H](Cc1ccc(O)cc1)C(=O)N[C@H](CC(C)C)C(N)=O [BP607, reference compound]
- MIC (S. aureus ATCC 29,213 [1]): 50 µg/mL (≈ 34.5 µM)
- MIC (S. aureus MRSA USA 300 [2]): 50 µg/mL (≈ 34.5 µM)
- MIC [3]: 25 µg/mL (≈ 17.3 µM)
- MIC (P. aeruginosa (ST175–1) [4]): 50 µg/mL (≈ 34.5 µM)
- MIC (A. baumannii ATCC 19,606 [5]): 3.13 µg/mL (≈ 2.16 µM)
- MIC (A. baumannii IB010 [6]): 25 µg/mL (≈ 17.3 µM)
- MIC (A. baumannii Ab-1 [7]): 6.25 µg/mL (≈ 4.31 µM)
- MIC [8]: 12.5 µg/mL (≈ 8.63 µM)
- MIC (K. pneumoniae CG258 [9]): 12.5 µg/mL (≈ 8.63 µM)
- MIC (E. coli ATCC 25,922 [10]): 6.25 µg/mL (≈ 4.31 µM)
- MIC (E. coli ESBL 1057.1 [11]): 12.5 µg/mL (≈ 8.63 µM)
- MBC (S. aureus ATCC 29,213 [12]): 50 µg/mL (≈ 34.5 µM)
- MBC (S. aureus MRSA USA 300 [13]): 50 µg/mL (≈ 34.5 µM)
- MBC [14]: 25 µg/mL (≈ 17.3 µM)
- MBC (P. aeruginosa (ST175–1) [15]): 100 µg/mL (≈ 69 µM)
- MBC (A. baumannii ATCC 19,606 [16]): 6.25 µg/mL (≈ 4.31 µM)
- MBC (A. baumannii IB010 [17]): 50 µg/mL (≈ 34.5 µM)
- MBC (A. baumannii Ab-1 [18]): 6.25 µg/mL (≈ 4.31 µM)
- MBC [19]: 12.5 µg/mL (≈ 8.63 µM)
- MBC (K. pneumoniae CG258 [20]): 12.5 µg/mL (≈ 8.63 µM)
- MBC (E. coli ATCC 25,922 [21]): 6.25 µg/mL (≈ 4.31 µM)
- MBC (E. coli ESBL 1057.1 [22]): 12.5 µg/mL (≈ 8.63 µM)
- growth inhibition of all the strains [23]: ≈ 90%
- bactericidal activity in time-kill assay (K. pneumoniae CG258 [24]; peptide at 2× MIC): bactericidal
- bactericidal activity in time-kill assay (K. pneumoniae CG258 [24]; peptide at the MIC): maintained this bactericidal effect
- mortality after 24h [25]: 80%
- Hemolysis (erythrocytes): 42%
